We go through 3 molecules from ChEMBL document CHEMBL1157584, “Discovery of 4-amino-1-(7H-pyrrolo[2,3-d]pyrimidin-4-yl)piperidine-4-carboxamides as selective, orally active inhibitors of protein kinase B (Akt)” (J Med Chem, 2010).

Converted amounts (≈) assume the structure as drawn.

The nature of data set [1]: Solubility in aqueous buffer at pH 6.5. In kind it is physicochemical.
Data set [2] concerns Mus musculus. Put plainly: Plasma clearance in mouse at 25 mg/kg, iv. Set-up: dose 25 mg/kg, route intravenous. As to conditions: in vivo. The format is ADME, organism-based.
Data set [3] can be described thus: Solubility in aqueous buffer at pH 7.0. The format is physicochemical.
Data set [4] deals with Mus musculus. Put plainly: Half life in mouse at 10 mg/kg, iv. In kind it is ADME, organism-based. Set-up: dose 10 mg/kg, route intravenous. As to conditions: in vivo.
The nature of data set [5]: Oral bioavailability in mouse at 10 mg/kg. The format is ADME, organism-based. The conditions noted are these: in vivo.
In data set [6] the test system is Mus musculus. The data set is described as follows: Volume of distribution at steady state in mouse at 10 mg/kg, iv. The conditions noted are these: in vivo. Set-up: dose 10 mg/kg, route intravenous. In kind it is ADME, organism-based. The method in brief: (§1)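 Mice received a single iv dose, and plasma drug levels were followed over time. Pharmacokinetic parameters, including Vss in L, were fitted to model 201 with default settings.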

The test system of data set [7] is Mus musculus. Put plainly: Plasma clearance in mouse at 10 mg/kg, iv. In kind it is ADME, organism-based. Set-up: dose 10 mg/kg, route intravenous. As to conditions: in vivo.
Data set [8] is described as follows: Drug level in CrTac:Ncr-Fox1 (nu) athymic mouse tumor bearing human U87MG cells at 200 mg/kg, po single dose after 4 hrs. The format is ADME, organism-based, Neoplasm, U-87MG ATCC. Set-up: dose 200 mg/kg, route oral. The conditions noted are these: read-out: Drug uptake. The essentials: (§2)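 U87MG xenograft-bearing athymic mice given a single oral dose of 200 mg/kg. Compound levels measured in plasma and tumor samples 4 h after dosing.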

Data set [9] can be described thus: Plasma concentration in CrTac:Ncr-Fox1 (nu) athymic mouse bearing human U87MG cells at 200 mg/kg, po single dose after 4 hrs. The format is ADME, organism-based, U-87MG ATCC. On the set-up: dose 200 mg/kg, route oral. The method in brief: as §2
Data set [10] can be described thus: Oral bioavailability in mouse at 5 mg/kg. As to conditions: in vivo. In kind it is ADME, organism-based.
Data set [11] relates to Mus musculus. The data set is described as follows: Plasma clearance in mouse at 5 mg/kg, iv. In kind it is ADME, organism-based. Set-up: dose 5 mg/kg, route intravenous. The conditions noted are these: in vivo.
Data set [12] has as its system Mus musculus. The data set is described as follows: Volume of distribution at steady state in mouse at 5 mg/kg, iv. As to conditions: in vivo. Set-up: dose 5 mg/kg, route intravenous. In kind it is ADME, organism-based. The method in brief: as §1
Data set [13] concerns Mus musculus. Put plainly: Half life in mouse at 5 mg/kg, iv. In kind it is ADME, organism-based. As to conditions: in vivo. On the set-up: dose 5 mg/kg, route intravenous.

In the case of `NC1(Cc2ccc(Cl)cc2)CCN(c2ncnc3[nH]ccc23)CC1`, the solubility (usually how much of the substance goes into solution per volume) is 260 µg/mL (≈ 761 µM) in [1] and “Insoluble” in data set [3]. In the data set on Mus musculus [2], this molecule displayed a CL of 0.33 L/h.

For `CC(C)(C)c1ccc(CC2(N)CCN(c3ncnc4[nH]ccc34)CC2)cc1`, in the data set on Mus musculus [4], the t1/2 worked out at 47.4 min. In [5], the bioavailability (usually dose-corrected exposure relative to a reference, in per cent) is below 1%. In the data set with Mus musculus [6], the volume of distribution (Vdss) (as a rule, the apparent volume that relates the amount in the body to the concentration in plasma or blood) came out at 0.27 L. This molecule also returned a CL in the data set with Mus musculus [7] of 0.31 L/h.

As to `NC1(C(=O)NCc2ccc(Cl)cc2)CCN(c2ncnc3[nH]ccc23)CC1`, the concentration at 4 h in data set [8] worked out at 43 µM; in [9] it was 20 µM. In data set [10], this molecule gave a bioavailability of 58%. The same molecule displayed a CL in the data set with Mus musculus [11] of 0.08 L/h. This molecule also displayed a Vdss with Mus musculus [12] of 0.06 L. The t1/2 in the data set on Mus musculus [13] worked out at 54 min.
